Source: ChEMBL document CHEMBL1932995, “Synthesis of 5-aryl-1,4-benzodiazepine derivatives attached in resorcinaren-PAMAM dendrimers and their anti-cancer activity” (Bioorg Med Chem, 2012)
The source made the active and inactive calls. The rule behind the calls is not given here.

What was measured:
[1] = tested on: U-251; assay: Growth inhibition of human U251 cells at 50 uM after 48 hrs by SRB assay; format: functional; conditions: for inhibition of growth at 50 µM: U-251, 48 h, read-out: GI
Summary of the method: (§1)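 Cell lines obtained from NCI, grown in RPMI-1640 with 10% fetal bovine serum, 2 mM glutamine, penicillin G, streptomycin, amphotericin B and 1% non-essential amino acids, at 37 °C, humidified 5% CO2. Cell viability above 95% by trypan blue. Compounds tested in DMSO. Growth read by sulforhodamine B protein staining in microculture per NCI protocol, reported as % inhibition.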

[2] = tested on: HCT-15; assay: Growth inhibition of human HCT15 cells at 50 uM after 48 hrs by SRB assay; format: functional; conditions: for inhibition of growth at 50 µM: HCT-15, 48 h, read-out: GI; summary of the method: as §1
[3] = tested on: SK-LU-1; assay: Growth inhibition of human SKLU1 cells at 50 uM after 48 hrs by SRB assay; format: functional; conditions: for inhibition of growth at 50 µM: SK-LU-1, 48 h, read-out: GI; summary of the method: as §1
[4] = tested on: PC-3; assay: Growth inhibition of human PC3 cells at 50 uM after 48 hrs by SRB assay; format: functional; conditions: for inhibition of growth at 50 µM: PC-3, 48 h, read-out: GI; summary of the method: as §1
[5] = tested on: K562; assay: Growth inhibition of human K562 cells at 50 uM after 48 hrs by SRB assay; format: functional; conditions: for inhibition of growth at 50 µM: K562, 48 h, read-out: GI; summary of the method: as §1
[6] = tested on: MCF7; assay: Growth inhibition of human MCF7 cells at 50 uM after 48 hrs by SRB assay; format: functional; conditions: for inhibition of growth at 50 µM: MCF7, 48 h, read-out: GI; summary of the method: as §1
[7] = tested on: SK-LU-1; assay: Anticancer activity against human SKLU1 cells after 48 hrs by SRB assay; format: functional, cell-based
[8] = tested on: HCT-15; assay: Anticancer activity against human HCT15 cells after 48 hrs by SRB assay; format: functional, cell-based

SMILES | inhibition of growth at 50 µM [1] | inhibition of growth at 50 µM [2] | inhibition of growth at 50 µM [3] | inhibition of growth at 50 µM [4] | inhibition of growth at 50 µM [5] | inhibition of growth at 50 µM [6] | IC50 [7] | IC50 [8] | growth inhibition (GI) [4] | growth inhibition (GI) [6] | growth inhibition (GI) [1] | growth inhibition (GI) [2] | growth inhibition (GI) [3] | growth inhibition (GI) [5]
COC(=O)CN1C(=O)CN=C(c2ccccc2)c2cc([N+](=O)[O-])ccc21 | 33.7% | 25.2% | 27.5% | 22.3% | 30.6% | 22.2% | – | – | – | – | – | – | – | –
CCCCCCCCCCCC1c2cc(c(OCC(=O)NCCN)cc2OCC(=O)NCCN)C(CCCCCCCCCCC)c2cc(c(OCC(=O)NCCN)cc2OCC(=O)NCCN)C(CCCCCCCCCCC)c2cc(c(OCC(=O)NCCN)cc2OCC(=O)NCCN)C(CCCCCCCCCCC)c2cc1c(OCC(=O)NCCN)cc2OCC(=O)NCCN (configuration not stated) | 18.1% | 31.5% | 16.2% | – | 11.2% | – | Active | Active | Active | Active | – | – | – | –
COC(=O)CN1C(=O)CN=C(c2ccccc2F)c2cc(Cl)ccc21 | 20.7% | 26% | 19.8% | 22.4% | 27.2% | 24.5% | – | – | – | – | – | – | – | –
NCCNC(=O)CCN(CCNC(=O)COc1cc(OCC(=O)NCCN(CCC(=O)NCCN)CCC(=O)NCCN)c2cc1C(CCc1ccccc1)c1cc(c(OCC(=O)NCCN(CCC(=O)NCCN)CCC(=O)NCCN)cc1OCC(=O)NCCN(CCC(=O)NCCN)CCC(=O)NCCN)C(CCc1ccccc1)c1cc(c(OCC(=O)NCCN(CCC(=O)NCCN)CCC(=O)NCCN)cc1OCC(=O)NCCN(CCC(=O)NCCN)CCC(=O)NCCN)C(CCc1ccccc1)c1cc(c(OCC(=O)NCCN(CCC(=O)NCCN)CCC(=O)NCCN)cc1OCC(=O)NCCN(CCC(=O)NCCN)CCC(=O)NCCN)C2CCc1ccccc1)CCC(=O)NCCN (configuration not stated) | – | – | – | – | – | – | Active | Active | Active | Active | Active | Active | Active | Active
Oc1cc(O)c2cc1C(CCc1ccccc1)c1cc(c(O)cc1O)C(CCc1ccccc1)c1cc(c(O)cc1O)C(CCc1ccccc1)c1cc(c(O)cc1O)C2CCc1ccccc1 (configuration not stated) | 47.6% | 14.7% | 14.8% | 5.4% | 60.8% | 21.5% | – | – | – | – | – | – | – | –
COC(=O)CN1C(=O)CN=C(c2ccccc2Cl)c2cc(Cl)ccc21 | 18.6% | 12.9% | 12.5% | 12.8% | 15.9% | 11.8% | Active | Active | – | – | – | – | – | –
NCCNC(=O)COc1cc(OCC(=O)NCCN)c2cc1C(CCc1ccccc1)c1cc(c(OCC(=O)NCCN)cc1OCC(=O)NCCN)C(CCc1ccccc1)c1cc(c(OCC(=O)NCCN)cc1OCC(=O)NCCN)C(CCc1ccccc1)c1cc(c(OCC(=O)NCCN)cc1OCC(=O)NCCN)C2CCc1ccccc1 (configuration not stated) | 37% | 34.9% | 30.9% | 29% | 35.3% | 33.2% | – | – | – | – | – | – | – | –
COC(=O)CN1C(=O)CN=C(c2ccccc2)c2cc(Cl)ccc21 | 11.7% | 12% | 13.2% | 12.3% | 19.7% | 19.3% | Active | Active | – | – | – | – | – | –
CCCCCCCCCCCC1c2cc(c(OCC(=O)NCCN(CCC(=O)NCCN)CCC(=O)NCCN)cc2OCC(=O)NCCN(CCC(=O)NCCN)CCC(=O)NCCN)C(CCCCCCCCCCC)c2cc(c(OCC(=O)NCCN(CCC(=O)NCCN)CCC(=O)NCCN)cc2OCC(=O)NCCN(CCC(=O)NCCN)CCC(=O)NCCN)C(CCCCCCCCCCC)c2cc(c(OCC(=O)NCCN(CCC(=O)NCCN)CCC(=O)NCCN)cc2OCC(=O)NCCN(CCC(=O)NCCN)CCC(=O)NCCN)C(CCCCCCCCCCC)c2cc1c(OCC(=O)NCCN(CCC(=O)NCCN)CCC(=O)NCCN)cc2OCC(=O)NCCN(CCC(=O)NCCN)CCC(=O)NCCN (configuration not stated) | 56.5% | 91.3% | 100% | 38.5% | 100% | 92% | – | – | – | – | – | – | – | –
